The subject of data set [1] is AGS. Nature of the data set: Potentiation of TRAIL-induced cytotoxicity against human AGS cells assessed as reduction in cell viability at 10 to 30 uM measured after 24 hrs by FMCA method. The data set is classed as functional, cell-based. The essentials:
(§1)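 FMCA viability assay in TRAIL-resistant AGS cells or HEK293 cells (HEK293 in DMEM, 10% FBS, 1% penicillin-streptomycin). Cells are seeded at 6 × 10^3 per well, left 24 h at 37 °C in 5% CO2, then exposed to test sample at several doses with or without TRAIL (100 ng/mL) for 24 h. Cells are PBS-washed and given […] (10 μg/mL) in PBS for 1 h at 37 °C. Fluorescence is read at ex 485/em 538 nm. Means ± SD, n = 4; luteolin is the positive control and DMSO the negative control.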

Data set [2] deals with AGS. The data set is described as follows: Potentiation of TRAIL-induced cytotoxicity in human AGS cells assessed as reduction in cell viability at 5 to 25 uM measured after 24 hrs by FMCA method. The data set is classed as functional, cell-based. The essentials:
as §1

Data set [3] concerns AGS. The data set is described as follows: Potentiation of TRAIL-induced apoptosis in human AGS cells assessed as increase in cleaved caspase3 level at 16 uM measured after 24 hrs by Western blot analysis. The data set is classed as functional. The essentials:
(§2)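 Western blot in AGS cells for cleaved caspases-3, -8 and -9. Cells are seeded for 24 h, then given compound at 16 μM, TRAIL (100 ng/mL), or both together for 24 h. Lysates are made in the Tris/Triton/deoxycholate lysis buffer with protease inhibitors and run on 12.5% SDS-PAGE. Proteins are transferred to PVDF, immunodetected with HRP secondary antibodies and read by ECL chemiluminescence.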
On the technique in general: In western blotting, separated proteins are transferred to a membrane and probed.

Data set [4] concerns AGS. The data set is described as follows: Induction of apoptosis in human AGS cells assessed as cleaved caspase3 level at 16 uM measured after 24 hrs by Western blot analysis relative to control. In kind it is functional. Put shortly:
as §2

Data set [5] is described as follows: Upregulation of CHOP expression in human AGS cells measured after 24 hrs by Western blot analysis. In kind it is functional, cell-based. The essentials:
(§3)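 Western blot in AGS cells. Cells are seeded for 24 h and treated with compound at the indicated concentrations for 24 h. Lysis is in Tris·HCl (20 mM, pH 7.4), NaCl 150 mM, 0.5% Triton X-100, 0.5% deoxycholate, EDTA 10 mM, orthovanadate 1 mM, NaF 0.1 mM and protease inhibitors. Proteins are run on 12.5% SDS-PAGE and transferred to PVDF, blocked in 5% milk/TBST, probed with primary and then HRP secondary antibodies, and detected by ECL. β-Actin is the internal control.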

A short description of data set [6]: Upregulation of cleaved caspase-8 expression in human AGS cells at 8 to 24 uM measured after 24 hrs by Western blot analysis. The data set is classed as functional, cell-based. Put shortly:
as §3

Data set [7] relates to AGS. The data set is described as follows: Potentiation of TRAIL-induced apoptosis in human AGS cells assessed as increase in cleaved caspase8 level at 16 uM measured after 24 hrs by Western blot analysis. In kind it is functional. The essentials: as §2
A short description of data set [8]: Downregulation of GSK-3beta protein expression in human AGS cells measured after 24 hrs by Western blot analysis. In kind it is functional, cell-based. Put shortly:
as §3

A short description of data set [9]: Upregulation of cleaved caspase3 expression in human AGS cells at 8 to 24 uM measured after 24 hrs by Western blot analysis. In kind it is functional, cell-based. Put shortly:
as §3

Data set [10] can be described thus: Downregulation of Bcl2 protein expression in human AGS cells measured after 24 hrs by Western blot analysis. In kind it is functional, cell-based. Put shortly: as §3
The nature of data set [11]: Upregulation of p53 protein expression in human AGS cells measured after 24 hrs by Western blot analysis. The data set is classed as functional, cell-based. Put shortly: as §3
A short description of data set [12]: Upregulation of Fas protein expression in human AGS cells measured after 24 hrs by Western blot analysis. The data set is classed as functional, cell-based. The essentials:
as §3

Data set [13] concerns AGS. Nature of the data set: Induction of apoptosis in human AGS cells assessed as cleaved caspase8 level at 16 uM measured after 24 hrs by Western blot analysis relative to control. The data set is classed as functional. The essentials:
as §2

Data set [14] in a line: Cytotoxicity against HEK293 cells assessed as reduction in cell viability up to 30 uM measured after 24 hrs in presence of TRIAL by FMCA method. In kind it is toxicity, cell-based. The conditions noted are these: human, hek293, 24 h. Put shortly:
as §1

The subject of data set [15] is AGS. The data set is described as follows: Potentiation of TRAIL-induced apoptosis in human AGS cells assessed as increase in cleaved caspase9 level at 16 uM measured after 24 hrs by Western blot analysis. The data set is classed as functional. Put shortly:
as §2

Data set [16] can be described thus: Downregulation of c-FLIP expression in human AGS cells at 8 to 24 uM measured after 24 hrs by Western blot analysis. The data set is classed as functional, cell-based. The essentials: as §3
Data set [17] in a line: Upregulation of Bax protein expression in human AGS cells at 8 to 24 uM measured after 24 hrs by Western blot analysis. The data set is classed as functional, cell-based. Put shortly:
as §3

Data set [18] is described as follows: Upregulation of cleaved caspase9 expression in human AGS cells at 8 to 24 uM measured after 24 hrs by Western blot analysis. The data set is classed as functional, cell-based. The essentials:
as §3

Data set [19] in a line: Upregulation of DR4 protein expression in human AGS cells measured after 24 hrs by Western blot analysis. In kind it is functional, cell-based. The essentials: as §3
The subject of data set [20] is AGS. The data set is described as follows: Induction of apoptosis in human AGS cells assessed as cleaved caspase9 level at 16 uM measured after 24 hrs by Western blot analysis relative to control. The data set is classed as functional. Put shortly:
as §2

Data set [21] is described as follows: Upregulation of DR5 protein expression in human AGS cells measured after 24 hrs by Western blot analysis. In kind it is functional, cell-based. The essentials:
as §3

In data set [22] the test system is AGS. The data set is described as follows: Potentiation of TRAIL-induced cytotoxicity against human AGS cells assessed as reduction in cell viability at 10 to 50 uM measured after 24 hrs by FMCA method. The data set is classed as functional, cell-based. The essentials:
as §1

The subject of data set [23] is AGS. The data set is described as follows: Potentiation of TRAIL-induced cytotoxicity against human AGS cells assessed as reduction in cell viability at 20 to 80 uM measured after 24 hrs by FMCA method. In kind it is functional, cell-based. The essentials:
as §1

Data set [24] deals with AGS. Nature of the data set: Potentiation of TRAIL-induced cytotoxicity against human AGS cells assessed as reduction in cell viability at 40 to 120 uM measured after 24 hrs by FMCA method. In kind it is functional, cell-based. Put shortly:
as §1

Data set [25] has as its system AGS. Nature of the data set: Potentiation of TRAIL-induced cytotoxicity against human AGS cells assessed as reduction in cell viability at 10 to 40 uM measured after 24 hrs by FMCA method. The data set is classed as functional, cell-based. The essentials:
as §1

Data set [26] deals with AGS. Nature of the data set: Potentiation of TRAIL-induced cytotoxicity against human AGS cells assessed as reduction in cell viability at 20 to 60 uM measured after 24 hrs by FMCA method. In kind it is functional, cell-based. Put shortly:
as §1

Data set [27] has as its system AGS. Nature of the data set: Potentiation of TRAIL-induced cytotoxicity against human AGS cells assessed as reduction in cell viability at 5 to 30 uM measured after 24 hrs by FMCA method. The data set is classed as functional, cell-based. The essentials:
as §1

Each structure is given as a SMILES string. Activity calls are given as the source filed them. The calls are words filed in the database; no cut-off is given here.

Take `C=C[C@@]1(C)C=C2CC[C@H]3C(C)(C)CC[C@H](O)[C@]3(C)[C@H]2[C@H](O)C1`: the outcome in the data set with AGS [1] was Active.
As to `C=C[C@]1(C)C=C2[C@H](O)[C@@H](OC(C)=O)[C@H]3C(C)(C)CCC[C@]3(C)[C@@]2(O)CC1`, the outcome with AGS [1] was Active.
With `C=C[C@]1(C)C=C2[C@@H](O)C[C@H]3C(C)(C)CCC[C@]3(C)[C@@]2(O)[C@H](O)C1`, the result in the data set with AGS [1] was Active.
Turning to `C=C[C@]1(C)C=C2C[C@@H](OC(C)=O)[C@H]3C(C)(C)CC[C@H](O)[C@]3(C)[C@@]2(O)CC1`, the outcome (with AGS [2]; in [6]; in data set [9]; in data set [16]; in [17]; in data set [18]) was Active. Moreover, the Activity in the data set on AGS [3] is 68%; in the data set with AGS [4], 0%; in data set [5] it was “Dose-dependent effect”; in the data set with AGS [7], 65%; in data set [8], “Dose-dependent effect”; in data set [10], “Dose-dependent effect”. The Activity result in data set [11] is “Dose-dependent effect”; in data set [12] it was “Dose-dependent effect”; with AGS [13], 0%; in data set [14], “Non-Toxic”; with AGS [15], 75%; in data set [19], “Dose-dependent effect”. The results for the Activity (with AGS [20]; in data set [21]) were 15% and “Dose-dependent effect”, respectively.
With `C=C[C@]1(C)C=C2CC[C@H]3C(C)(C)C[C@H](O)[C@H](O)[C@]3(C)[C@H]2CC1`, in the data set with AGS [1], the result was Active.
With `C=C[C@]1(C)C=C2C[C@@H](O)[C@H]3C(C)(C)[C@H](O)C[C@H](O)[C@]3(C)[C@H]2CC1`, in the data set with AGS [22], the outcome was Active.
`C=C[C@]1(C)C=C2[C@H](O)[C@@H](OC(C)=O)[C@H]3C(C)(C)CC[C@H](O)[C@]3(C)[C@@]2(O)CC1`: the result in the data set on AGS [1] was Active.
Take `C=C[C@@]1(C)CCC2=C(C[C@@H](O)[C@H]3C(C)(C)CCC[C@]23C)[C@H]1O`: the result with AGS [22] was Active.
For the molecule `C=C[C@@]1(C)CCC2=C(C[C@@H](O)[C@H]3C(C)(C)CC[C@H](O)[C@]23C)C1=O`, in the data set on AGS [23], the result was Active.
`C=C[C@]1(C)C=C2C[C@@H](O)[C@H]3C(C)(C)CC[C@H](O)[C@]3(C)[C@@]2(O)CC1`: the result in the data set on AGS [24] was Active.
Consider `C=C[C@]1(C)C=C2C[C@@H](O)[C@H]3C(C)(C)CCC(=O)[C@]3(C)[C@@]2(O)CC1`, for which the result with AGS [25] was Active.
The same measure, in the same setting: in the case of `C=C[C@]1(C)C=C2C[C@@H](OC(C)=O)[C@H]3C(C)(C)CCC(=O)[C@]3(C)[C@@]2(O)CC1` it was “Active”.
As for `C=C[C@]1(C)C=C2[C@H](O)C[C@H]3C(C)(C)CC[C@H](O)[C@]3(C)[C@@]2(O)CC1`, in the data set with AGS [26], the outcome was Active.
Take `C=C[C@@]1(C)CCC2=C([C@H]1OC)[C@H](OC)[C@@H](O)[C@H]1C(C)(C)CCC[C@]21C`: the outcome in the data set on AGS [25] was Active.
With `C=C[C@@]1(C)CCC2=C([C@H](O)[C@@H](O)[C@H]3C(C)(C)CCC[C@]23C)[C@@H]1OC`, in the data set on AGS [26], the outcome was Active.
On to `C=C[C@]1(C)C=C2CC[C@H]3C(C)(C)CC[C@H](O)[C@]3(C)[C@@]2(O)CC1`, for which the outcome with AGS [27] was Active.
`C=C[C@@]1(C)CCC2=C([C@H](OC)[C@@H](O)[C@H]3C(C)(C)CCC[C@]23C)[C@@H]1OC`: the result in the data set on AGS [1] was Active.
Take `CC1=C[C@@H](O)[C@H](C(C)C)CC1=O`: the result with AGS [23] was Active.

These data come from ChEMBL document CHEMBL3867441, “Boesenberols, Pimarane Diterpenes with TRAIL-Resistance-Overcoming Activity from Boesenbergia pandurata” (J Nat Prod, 2016).
